The values that follow come from ChEMBL document CHEMBL1125917, “Synthesis of halogen-substituted 1,5-benzothiazepine derivatives and their vasodilating and hypotensive activities” (1991).

Experiment [1] has as its system Canis familiaris. The experiment is described as follows: Antihypertensive activity by the increase in the vertebral blood flow in anesthetized dogs expressed as duration of half of the maximum change in blood flow. Format: functional, Canis lupus familiaris. The essentials:
(§1)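 Anesthetized dogs; compounds given intraarterially. Vertebral blood flow recorded, and a dose-response curve built from peak responses. Potency given as ratio to diltiazem, calculated from the dose-response curves. Half duration is the time, in minutes, that blood flow stays at one-half of the maximum change.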

For experiment [2], the species on record is Canis familiaris. Kind of experiment: Antihypertensive activity expressed as the ratio of the potency evaluated by increased vertebral blood flow (VBF) to that of diltiazem. Format: functional, Canis lupus familiaris. An outline of the steps: as §1
Experiment [3] is filed under the species Cavia porcellus. The experiment is described as follows: (§2) Increase in the coronary blood flow (CBF) was determined in isolated guinea pig heart at a dose of 100 ug/heart. Format: functional, Artery. The essentials:
(§3)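 Hartley guinea pig hearts perfused by the Langendorff method with modified Locke-Ringer solution containing defibrinated rabbit blood, at 40 cm H2O and 29 ± 1 °C. Compounds in saline injected into the aortic cannula at 3, 10, 30 or 100 μg/heart. Coronary flow measured by drop counter; graded by the lowest dose giving an increase of at least 0.5 mL/min.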

The species entered for experiment [4] is Cavia porcellus. Kind of experiment: Increase in the coronary blood flow (CBF) was determined in isolated guinea pig heart at a dose of 30 ug/heart. The format is functional, Artery. The essentials:
as §3

The species entered for experiment [5] is Cavia porcellus. Described as §2. Format: functional. The essentials:
as §3

For experiment [6], the system named is Rattus norvegicus. The experiment is described as follows: Hypotensive activity in SHR (spontaneously hypertensive rats) expressed as change in blood pressure(mmHg) after 1 hr dosing at a concentration of 30 mg/kg. Format: functional. An outline of the steps: (§4)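 Male spontaneously hypertensive rats, fasted 20 h. Compounds dissolved in deionized water and given orally (30 mg/kg; some at 100 mg/kg). Blood pressure measured by tail-cuff in conscious animals. Change (mmHg) taken from the predosing value at 1 and 4 h, or 1 and 5 h, after dosing. N = 3-6.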

The test system of experiment [7] is Rattus norvegicus. The experiment is described as follows: Hypotensive activity in SHR (spontaneously hypertensive rats) expressed as change in blood pressure(mmHg) after 4 hr dosing at a concentration of 30 mg/kg. Format: functional. The essentials:
as §4

Experiment [8] has as its system Rattus norvegicus. Kind of experiment: Change in blood pressure in spontaneously hypertensive rats 1 hr following 30 mg/kg p.o. The format is functional. The conditions noted are these: route oral. The essentials: as §4
In experiment [9] the test system is Rattus norvegicus. The experiment is described as follows: Hypotensive activity in SHR (spontaneously hypertensive rats) expressed as change in blood pressure(mmHg) after 5 hr dosing at a concentration of 30 mg/kg. The format is functional. An outline of the steps:
as §4

For experiment [10], the system named is Rattus norvegicus. The experiment is described as follows: Hypotensive activity in SHR (spontaneously hypertensive rats) expressed as change in blood pressure(mmHg) after 4 hr dosing at a concentration of 100 mg/kg. Format: functional. An outline of the steps: as §4

As to `CSc1ccc(C2Sc3cc(Cl)ccc3N(CCN(C)C)C(=O)C2O)cc1` (stereo unspecified), in the experiment with Canis familiaris [1], the Half duration is 35 min. In addition, in the experiment listed under Canis familiaris [2], the Potency ratio was found to be 0.09. Besides, in the experiment listed under Cavia porcellus [3], the “Increase in CBF” value is greater than 0.5 mL/min.
For `CCOC(=O)OC1C(=O)N(CCN(C)C)c2ccc(Cl)cc2SC1c1ccc(OC)cc1` (stereo unspecified), in that order: 44 min, 0.29 and greater than 0.5 mL/min.
`CCCCNC(=O)OC1C(=O)N(CCN(C)C)c2ccc(Cl)cc2SC1c1ccc(OC)cc1` (stereo unspecified): in the experiment with Canis familiaris [1], the Half duration worked out at 76 min. Moreover, in the experiment filed under Canis familiaris [2], the Potency ratio was determined as 0.31. For the same compound, the “Increase in CBF” value in the experiment filed under Cavia porcellus [4] is greater than 0.5 mL/min.
`COc1ccc(C2Sc3cc(F)ccc3N(CCN(C)C)C(=O)C2OC(=O)c2ccc([N+](=O)[O-])cc2)cc1` (stereo unspecified) had a Half duration in the experiment with Canis familiaris [1] of 48 min. Further, the Potency ratio in the experiment listed under Canis familiaris [2] was determined as 0.35. For the same compound, the “Increase in CBF” value in the experiment listed under Cavia porcellus [4] is greater than 0.5 mL/min.
For the compound `CCCN(C)CCN1C(=O)C(OC(C)=O)C(c2ccc(OC)cc2)Sc2cc(Cl)ccc21` (stereo unspecified), the Half duration in the experiment with Canis familiaris [1] is 47 min. Moreover, in the experiment filed under Canis familiaris [2], the Potency ratio is given as 0.5. Further, the “Increase in CBF” value in the experiment listed under Cavia porcellus [5] was greater than 0.5 mL/min. The “Change in blood pressure” value with Rattus norvegicus [6] is given as -16 delta mmHg; with Rattus norvegicus [7] it was -9 delta mmHg.
Consider `C=CCN(C)CCN1C(=O)C(OC(C)=O)C(c2ccc(OC)cc2)Sc2cc(Cl)ccc21` (stereo unspecified), for which the Half duration in the experiment on Canis familiaris [1] came out at 37 min. Also, the Potency ratio in the experiment filed under Canis familiaris [2] is 1. Further, the “Increase in CBF” value in the experiment filed under Cavia porcellus [5] was greater than 0.5 mL/min. The “Change in blood pressure” value in the experiment on Rattus norvegicus [8] is reported as -29 delta mmHg; in the experiment on Rattus norvegicus [9], -17 delta mmHg.
The compound `CSc1ccc(C2Sc3cc(Cl)ccc3N(CCN(C)C)C(=O)C2OC(C)=O)cc1` (stereo unspecified) displayed a Half duration in the experiment on Canis familiaris [1] of 37 min. In addition, the Potency ratio in the experiment filed under Canis familiaris [2] was 0.21. Also, the “Increase in CBF” value in the experiment filed under Cavia porcellus [3] was greater than 0.5 mL/min.
Turning to `CCCCNC(=O)OC1C(=O)N(CCN(C)C)c2ccc(F)cc2SC1c1ccc(OC)cc1` (stereo unspecified), in the experiment with Canis familiaris [1], the Half duration is 58 min. In addition, in the experiment listed under Canis familiaris [2], the Potency ratio stood at 0.16. In the experiment listed under Cavia porcellus [4], the “Increase in CBF” value was greater than 0.5 mL/min.
With `COc1ccc(C2Sc3cc(Cl)c(Cl)cc3N(CCN(C)C)C(=O)C2OC(C)=O)cc1.Cl` (stereo unspecified), the Half duration in the experiment with Canis familiaris [1] is 53 min. Also, the Potency ratio in the experiment filed under Canis familiaris [2] came to 0.51. In addition, the “Increase in CBF” value in the experiment listed under Cavia porcellus [4] is greater than 0.5 mL/min.
`COc1ccc(C2Sc3c(Cl)cccc3N(CCN(C)C)C(=O)C2O)cc1.Cl` (stereo unspecified) had a Half duration in the experiment on Canis familiaris [1] of 52 min. In addition, in the experiment filed under Canis familiaris [2], the Potency ratio worked out at 0.91. Moreover, in the experiment listed under Cavia porcellus [4], the “Increase in CBF” value was greater than 0.5 mL/min.
Compound `COc1ccc(C2Sc3c(ccc(Cl)c3Cl)N(CCN(C)C)C(=O)C2O)cc1.Cl` (stereo unspecified) returned a Half duration with Canis familiaris [1] of 80 min. Also, the Potency ratio in the experiment listed under Canis familiaris [2] came out at 0.62. In the experiment filed under Cavia porcellus [4], the “Increase in CBF” value was greater than 0.5 mL/min.
With `COc1ccc(C2Sc3cccc(Cl)c3N(CCN(C)C)C(=O)C2O)cc1.Cl` (stereo unspecified), the Half duration in the experiment on Canis familiaris [1] is listed as 33 min. For the same compound, in the experiment filed under Canis familiaris [2], the Potency ratio was 0.2. Besides, the “Increase in CBF” value in the experiment filed under Cavia porcellus [3] was greater than 0.5 mL/min. Further, the entries for the “Change in blood pressure” value in the experiment with Rattus norvegicus [8] and in the experiment on Rattus norvegicus [7] were -31.7 delta mmHg and -26 delta mmHg, respectively.
As for `COc1ccc(C2Sc3cc(Cl)ccc3N(CCN(C)C)C(=O)C2OC)cc1` (single isomer, unassigned; (+)), in the experiment on Canis familiaris [1], the Half duration came to 47 min. Also, in the experiment filed under Canis familiaris [2], the Potency ratio was 0.58. For the same compound, the “Change in blood pressure” value in the experiment with Rattus norvegicus [8] was -76.8 delta mmHg; with Rattus norvegicus [9], -56.5 delta mmHg.
In the experiment with Canis familiaris [1], `COc1ccc(C2Sc3cc(Cl)ccc3N(CCN(C)C)C(=O)C2OC=O)cc1` (single isomer, unassigned; (+)) came in with a Half duration of 44 min. Besides, the Potency ratio in the experiment listed under Canis familiaris [2] is given as 0.73. Moreover, in the experiment listed under Cavia porcellus [5], the “Increase in CBF” value is greater than 0.5 mL/min. The “Change in blood pressure” value in the experiment with Rattus norvegicus [8] is on record as -60 delta mmHg; in the experiment with Rattus norvegicus [10] it was -72.7 delta mmHg.
Turning to `COc1ccc(C2Sc3cc(Cl)ccc3N(CCN(C)C)C(=O)C2O)cc1` (single isomer, unassigned; (+)), in the experiment with Canis familiaris [1], the Half duration worked out at 46 min. Moreover, the Potency ratio in the experiment filed under Canis familiaris [2] was determined as 0.94. The “Increase in CBF” value in the experiment filed under Cavia porcellus [5] was greater than 0.5 mL/min. The “Change in blood pressure” value is -13.3 delta mmHg in the experiment with Rattus norvegicus [8] (30 mg/kg) and -51.7 delta mmHg in the experiment with Rattus norvegicus [7] (30 mg/kg).
With `COc1ccc(C2Sc3cc(Cl)ccc3N(CCN(C)C)C(=O)C2OCc2ccc([N+](=O)[O-])cc2)cc1` (single isomer, unassigned; (+)), the Potency ratio in the experiment filed under Canis familiaris [2] was determined as 0.58. For the same compound, the “Increase in CBF” value in the experiment filed under Cavia porcellus [5] is greater than 0.5 mL/min. Moreover, the “Change in blood pressure” value in the experiment with Rattus norvegicus [8] is given as -11.5 delta mmHg; with Rattus norvegicus [9], -8.8 delta mmHg.
As for `CCN(C)CCN1C(=O)C(OC(C)=O)C(c2ccc(OC)cc2)Sc2cc(Cl)ccc21` (single isomer, unassigned; (+)), the Half duration in the experiment on Canis familiaris [1] stood at 46 min. In addition, the Potency ratio in the experiment filed under Canis familiaris [2] was found to be 0.9. The “Increase in CBF” value in the experiment filed under Cavia porcellus [5] is greater than 0.5 mL/min. Besides, the “Change in blood pressure” value in the experiment with Rattus norvegicus [8] is reported as -55.5 delta mmHg; in the experiment on Rattus norvegicus [9], -22.3 delta mmHg.
For `CCC(=O)OC1C(=O)N(CCN(C)C)c2ccc(Cl)cc2SC1c1ccc(OC)cc1` (single isomer, unassigned; (+)), the Half duration in the experiment on Canis familiaris [1] came to 64 min. Moreover, in the experiment listed under Canis familiaris [2], the Potency ratio was 1.45. The “Increase in CBF” value in the experiment filed under Cavia porcellus [4] was greater than 0.5 mL/min. The entries for the “Change in blood pressure” value in the experiment with Rattus norvegicus [8] and in the experiment with Rattus norvegicus [10] were -67.7 delta mmHg and -60.7 delta mmHg, respectively.
Regarding `COc1ccc(C2Sc3cc(Cl)ccc3N(CCN(C)C)C(=O)C2O)cc1` (single isomer, unassigned; (-)), the Half duration with Canis familiaris [1] was found to be 23 min. For the same compound, the Potency ratio in the experiment listed under Canis familiaris [2] stood at 0.02. In the experiment filed under Cavia porcellus [5], the “Increase in CBF” value is less than 0.5 mL/min. Besides, the “Change in blood pressure” value in the experiment with Rattus norvegicus [8] (30 mg/kg) was 1 delta mmHg; in the experiment on Rattus norvegicus [7] (30 mg/kg), -20 delta mmHg.
For the compound `COc1ccc(C2Sc3cc(Cl)ccc3N(CCN(C)C)C(=O)C2OC(C)=O)cc1.Cl` (single isomer, unassigned; (-)), the Half duration in the experiment on Canis familiaris [1] amounted to 36 min. The Potency ratio in the experiment filed under Canis familiaris [2] came out at 0.06. Also, the “Increase in CBF” value in the experiment filed under Cavia porcellus [5] was less than 0.5 mL/min. Also, the figures for the “Change in blood pressure” value in the experiment on Rattus norvegicus [8] (30 mg/kg) and in the experiment on Rattus norvegicus [7] (30 mg/kg) were -6 delta mmHg and -22.7 delta mmHg, respectively.
Take `COc1ccc(C2Sc3cc(Cl)ccc3N(CCN(C)C)C(=O)C2OC(C)=O)cc1.Cl` (stereo in doubt; 2b): the Half duration in the experiment with Canis familiaris [1] is listed as 69 min. Besides, in the experiment filed under Canis familiaris [2], the Potency ratio is given as 1.15. Further, in the experiment listed under Cavia porcellus [4], the “Increase in CBF” value was greater than 0.5 mL/min.
`COc1ccc(C2Sc3c(Cl)cccc3N(CCN(C)C)C(=O)C2OC(C)=O)cc1.Cl` (stereo in doubt; 2cc) gave a Half duration in the experiment with Canis familiaris [1] of 72 min. In addition, the Potency ratio in the experiment listed under Canis familiaris [2] stood at 0.75. Moreover, the “Increase in CBF” value in the experiment listed under Cavia porcellus [4] is greater than 0.5 mL/min.
`COc1ccc(C2Sc3c(Cl)cccc3N(CCN(C)C)C(=O)C2O)cc1` (stereo in doubt; (+)-16m) registered a Half duration with Canis familiaris [1] of 46 min. The Potency ratio in the experiment listed under Canis familiaris [2] was found to be 1.25. In addition, the “Increase in CBF” value in the experiment listed under Cavia porcellus [4] is greater than 0.5 mL/min. Further, the “Change in blood pressure” value in the experiment on Rattus norvegicus [8] is -46.7 delta mmHg; with Rattus norvegicus [7], -30 delta mmHg.
Consider `COc1ccc([C@@H]2Sc3ccccc3N(CCN(C)C)C(=O)[C@@H]2OC(C)=O)cc1` [DILTIAZEM], for which, in the experiment with Canis familiaris [1], the Half duration was found to be 53 min. Further, the Potency ratio in the experiment filed under Canis familiaris [2] came to 1. In addition, the “Increase in CBF” value in the experiment listed under Cavia porcellus [4] is greater than 0.5 mL/min. The “Change in blood pressure” value with Rattus norvegicus [8] is -34 delta mmHg; in the experiment with Rattus norvegicus [7] it was -15 delta mmHg.
